Reference: ChEMBL document CHEMBL2424622, “Development of amino-pyrimidine inhibitors of c-Jun N-terminal kinase (JNK): kinase profiling guided optimization of a 1,2,3-benzotriazole lead” (Bioorg Med Chem Lett, 2013)

Key:
[1] = target: Mitogen-activated protein kinase 9 (Homo sapiens, UniProt P45984)
[2] = target: Mitogen-activated protein kinase 1 (Homo sapiens, UniProt P28482); assay: Competitive binding affinity to ERK2 (unknown origin) at 10 uM in presence of ATP relative to control
Procedure, shortened: (§1)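 In vitro ATP-site competition binding assay, part of profiling against a diverse panel of 128 kinases. Each compound was tested at a single concentration of 10 µM. Kinome selectivity was summarized as S15 selectivity scores.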

[3] = target: Death-associated protein kinase 2 (Homo sapiens, UniProt Q9UIK4); assay: Competitive binding affinity to DAPK2 (unknown origin) at 10 uM in presence of ATP relative to control
Sequence of Death-associated protein kinase 2 (Q9UIK4 whole entry, looked up): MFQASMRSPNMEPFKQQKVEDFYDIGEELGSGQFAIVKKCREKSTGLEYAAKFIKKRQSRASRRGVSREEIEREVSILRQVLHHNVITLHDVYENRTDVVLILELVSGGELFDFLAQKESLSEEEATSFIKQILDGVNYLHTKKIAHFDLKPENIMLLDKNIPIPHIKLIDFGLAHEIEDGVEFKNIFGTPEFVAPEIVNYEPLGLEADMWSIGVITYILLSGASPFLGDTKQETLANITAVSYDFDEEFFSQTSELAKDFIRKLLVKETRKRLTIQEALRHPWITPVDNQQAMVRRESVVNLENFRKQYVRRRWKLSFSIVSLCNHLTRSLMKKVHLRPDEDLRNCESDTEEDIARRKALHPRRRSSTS
Procedure, shortened: (§2)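 In vitro ATP-site competition binding assay across a diverse panel of 128 kinases, with each compound tested at a single concentration. Kinase binding is expressed relative to control.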

[4] = target: Platelet-derived growth factor receptor beta (Homo sapiens, UniProt P09619); assay: Competitive binding affinity to PDGFRB (unknown origin) at 10 uM in presence of ATP relative to control
Sequence of Platelet-derived growth factor receptor beta (P09619 whole entry): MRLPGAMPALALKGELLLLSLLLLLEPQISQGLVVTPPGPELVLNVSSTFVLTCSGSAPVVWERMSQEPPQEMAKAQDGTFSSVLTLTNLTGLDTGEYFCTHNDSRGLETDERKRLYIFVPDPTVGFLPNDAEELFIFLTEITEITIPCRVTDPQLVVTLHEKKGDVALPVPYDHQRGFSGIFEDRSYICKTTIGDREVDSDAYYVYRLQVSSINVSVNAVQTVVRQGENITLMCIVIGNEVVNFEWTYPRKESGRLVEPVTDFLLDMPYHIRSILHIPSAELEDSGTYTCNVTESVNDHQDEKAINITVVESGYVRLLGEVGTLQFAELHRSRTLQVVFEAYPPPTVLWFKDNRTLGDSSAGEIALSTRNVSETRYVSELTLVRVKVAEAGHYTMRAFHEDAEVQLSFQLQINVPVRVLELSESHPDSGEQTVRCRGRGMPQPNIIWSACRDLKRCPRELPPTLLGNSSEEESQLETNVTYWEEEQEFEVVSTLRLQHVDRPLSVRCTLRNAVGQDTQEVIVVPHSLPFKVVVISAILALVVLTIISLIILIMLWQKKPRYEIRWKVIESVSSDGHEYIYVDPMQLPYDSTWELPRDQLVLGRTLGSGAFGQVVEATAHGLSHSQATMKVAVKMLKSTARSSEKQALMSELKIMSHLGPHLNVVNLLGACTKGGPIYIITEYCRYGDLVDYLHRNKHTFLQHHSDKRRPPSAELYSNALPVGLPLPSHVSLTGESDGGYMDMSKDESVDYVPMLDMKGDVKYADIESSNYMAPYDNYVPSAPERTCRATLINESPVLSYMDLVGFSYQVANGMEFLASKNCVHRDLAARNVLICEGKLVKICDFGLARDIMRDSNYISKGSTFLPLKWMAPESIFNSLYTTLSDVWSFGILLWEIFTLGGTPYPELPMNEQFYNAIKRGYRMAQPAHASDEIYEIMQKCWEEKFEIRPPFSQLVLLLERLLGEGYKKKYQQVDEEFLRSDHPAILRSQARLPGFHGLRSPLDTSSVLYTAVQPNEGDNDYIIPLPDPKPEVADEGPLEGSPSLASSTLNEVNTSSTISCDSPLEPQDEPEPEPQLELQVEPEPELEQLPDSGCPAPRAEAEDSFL
Procedure, shortened: as §2

[5] = target: Mitogen-activated protein kinase 14 (Homo sapiens, UniProt Q16539); assay: Competitive binding affinity to p38-alpha (unknown origin) at 10 uM in presence of ATP relative to control
Sequence of Mitogen-activated protein kinase 14 (Q16539 whole entry): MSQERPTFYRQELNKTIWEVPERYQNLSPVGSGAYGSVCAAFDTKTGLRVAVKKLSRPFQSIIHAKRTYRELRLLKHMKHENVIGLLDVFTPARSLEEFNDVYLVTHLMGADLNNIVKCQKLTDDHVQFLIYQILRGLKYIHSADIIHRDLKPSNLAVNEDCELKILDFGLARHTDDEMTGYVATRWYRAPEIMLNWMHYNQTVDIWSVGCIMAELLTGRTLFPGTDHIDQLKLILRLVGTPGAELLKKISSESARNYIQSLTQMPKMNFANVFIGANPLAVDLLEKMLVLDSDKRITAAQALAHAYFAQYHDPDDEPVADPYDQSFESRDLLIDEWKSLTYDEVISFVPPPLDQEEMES
Procedure, shortened: (§3)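 In vitro ATP-site competition binding assay across a diverse panel of 128 kinases, with compound tested at a single concentration. Kinase selectivity scores (S15) were calculated from the panel profiles.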

[6] = target: Serine/threonine-protein kinase PAK 5 (Homo sapiens) (UniProt Q9P286); assay: Competitive binding affinity to PAK7/PAK5 (unknown origin) at 10 uM in presence of ATP relative to control
Sequence of Serine/threonine-protein kinase PAK 5 (Homo sapiens) (Q9P286 whole entry, looked up): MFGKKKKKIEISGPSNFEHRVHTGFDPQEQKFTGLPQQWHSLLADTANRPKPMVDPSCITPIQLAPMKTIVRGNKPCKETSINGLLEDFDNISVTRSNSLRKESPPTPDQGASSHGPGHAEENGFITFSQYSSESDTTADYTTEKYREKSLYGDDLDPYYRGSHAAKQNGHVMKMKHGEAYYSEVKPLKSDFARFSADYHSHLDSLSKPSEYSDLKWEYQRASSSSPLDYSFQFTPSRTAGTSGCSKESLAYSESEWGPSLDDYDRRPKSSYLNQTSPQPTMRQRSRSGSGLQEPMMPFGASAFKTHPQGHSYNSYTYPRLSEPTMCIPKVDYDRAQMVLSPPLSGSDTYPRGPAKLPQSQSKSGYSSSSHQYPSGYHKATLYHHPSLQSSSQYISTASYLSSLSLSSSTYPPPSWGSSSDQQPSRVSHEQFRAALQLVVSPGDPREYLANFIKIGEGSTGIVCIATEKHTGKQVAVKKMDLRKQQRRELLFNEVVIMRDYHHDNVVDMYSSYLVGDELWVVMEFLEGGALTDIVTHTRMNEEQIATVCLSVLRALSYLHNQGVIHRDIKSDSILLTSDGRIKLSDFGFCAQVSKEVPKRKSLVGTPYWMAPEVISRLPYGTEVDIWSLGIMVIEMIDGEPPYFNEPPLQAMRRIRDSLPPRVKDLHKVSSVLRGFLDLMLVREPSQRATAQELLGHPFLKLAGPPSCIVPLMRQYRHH
Procedure, shortened: as §3

[7] = target: Tyrosine-protein kinase FRK (Homo sapiens) (UniProt P42685); assay: Competitive binding affinity to FRK (unknown origin) at 10 uM in presence of ATP relative to control
Procedure, shortened: as §1

[8] = target: T1, Ephrin type-B receptor 1 (Homo sapiens) (UniProt P54762); assay: Competitive binding affinity to EPHB1 (unknown origin) at 10 uM in presence of ATP relative to control
T1 sequence (whole entry): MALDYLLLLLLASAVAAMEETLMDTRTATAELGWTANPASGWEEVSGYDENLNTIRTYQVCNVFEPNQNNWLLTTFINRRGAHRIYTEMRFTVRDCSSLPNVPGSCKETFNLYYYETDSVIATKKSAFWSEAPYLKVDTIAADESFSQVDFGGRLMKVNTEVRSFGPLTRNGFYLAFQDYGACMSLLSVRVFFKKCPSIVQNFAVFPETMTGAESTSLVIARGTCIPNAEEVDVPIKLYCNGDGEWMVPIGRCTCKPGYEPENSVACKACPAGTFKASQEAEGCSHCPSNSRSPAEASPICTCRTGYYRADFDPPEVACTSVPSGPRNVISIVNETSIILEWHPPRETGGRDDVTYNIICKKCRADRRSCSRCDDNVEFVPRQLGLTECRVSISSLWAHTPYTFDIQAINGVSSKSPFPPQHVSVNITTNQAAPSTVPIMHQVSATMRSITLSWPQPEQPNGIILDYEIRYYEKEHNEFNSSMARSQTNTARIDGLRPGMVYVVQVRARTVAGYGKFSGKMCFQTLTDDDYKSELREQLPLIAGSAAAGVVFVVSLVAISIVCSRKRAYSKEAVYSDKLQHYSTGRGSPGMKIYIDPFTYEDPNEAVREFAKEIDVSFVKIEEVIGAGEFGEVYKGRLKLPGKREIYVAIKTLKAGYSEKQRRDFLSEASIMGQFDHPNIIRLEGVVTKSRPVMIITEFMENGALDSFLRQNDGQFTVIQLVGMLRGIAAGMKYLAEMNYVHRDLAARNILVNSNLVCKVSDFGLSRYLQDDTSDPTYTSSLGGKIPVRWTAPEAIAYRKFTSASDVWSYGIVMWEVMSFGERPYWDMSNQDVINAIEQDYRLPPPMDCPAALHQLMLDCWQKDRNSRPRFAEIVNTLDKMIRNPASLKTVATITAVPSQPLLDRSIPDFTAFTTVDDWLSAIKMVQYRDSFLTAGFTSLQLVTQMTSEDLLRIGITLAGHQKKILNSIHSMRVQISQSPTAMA
Procedure, shortened: as §1

[9] = target: Calcium/calmodulin-dependent protein kinase type II subunit gamma (Homo sapiens) (UniProt Q13555); assay: Competitive binding affinity to CAMK2G (unknown origin) at 10 uM in presence of ATP relative to control
Sequence of Calcium/calmodulin-dependent protein kinase type II subunit gamma (Homo sapiens) (Q13555 whole entry): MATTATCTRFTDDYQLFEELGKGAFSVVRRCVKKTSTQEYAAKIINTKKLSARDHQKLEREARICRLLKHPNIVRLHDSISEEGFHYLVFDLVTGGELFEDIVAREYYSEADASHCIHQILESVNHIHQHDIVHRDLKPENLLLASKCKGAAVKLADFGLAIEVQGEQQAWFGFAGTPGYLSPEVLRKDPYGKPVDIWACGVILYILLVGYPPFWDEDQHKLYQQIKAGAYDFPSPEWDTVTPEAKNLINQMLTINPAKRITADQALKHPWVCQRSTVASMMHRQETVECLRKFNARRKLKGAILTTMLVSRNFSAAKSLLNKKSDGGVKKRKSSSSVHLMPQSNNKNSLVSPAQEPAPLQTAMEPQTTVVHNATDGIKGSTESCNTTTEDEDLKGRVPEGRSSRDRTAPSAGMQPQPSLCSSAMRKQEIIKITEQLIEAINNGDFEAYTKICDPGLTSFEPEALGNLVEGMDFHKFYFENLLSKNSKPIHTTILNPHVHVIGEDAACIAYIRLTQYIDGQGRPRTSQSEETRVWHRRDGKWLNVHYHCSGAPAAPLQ

[10] = target: Calcium/calmodulin-dependent protein kinase kinase 1 (Homo sapiens) (UniProt Q8N5S9); assay: Competitive binding affinity to CAMKK1 (unknown origin) at 10 uM in presence of ATP relative to control
[11] = target: Tyrosine-protein kinase Lyn (Homo sapiens) (UniProt P07948); assay: Competitive binding affinity to LYN (unknown origin) at 10 uM in presence of ATP relative to control
Procedure, shortened: as §1

[12] = target: Serine/threonine-protein kinase PAK 4 (Homo sapiens) (UniProt O96013); assay: Competitive binding affinity to PAK4 (unknown origin) at 10 uM in presence of ATP relative to control
Procedure, shortened: as §3

[13] = target: Angiopoietin-1 receptor (Homo sapiens) (UniProt Q02763); assay: Competitive binding affinity to TIE2 (unknown origin) at 10 uM in presence of ATP relative to control
Sequence of Angiopoietin-1 receptor (Homo sapiens) (Q02763 whole entry): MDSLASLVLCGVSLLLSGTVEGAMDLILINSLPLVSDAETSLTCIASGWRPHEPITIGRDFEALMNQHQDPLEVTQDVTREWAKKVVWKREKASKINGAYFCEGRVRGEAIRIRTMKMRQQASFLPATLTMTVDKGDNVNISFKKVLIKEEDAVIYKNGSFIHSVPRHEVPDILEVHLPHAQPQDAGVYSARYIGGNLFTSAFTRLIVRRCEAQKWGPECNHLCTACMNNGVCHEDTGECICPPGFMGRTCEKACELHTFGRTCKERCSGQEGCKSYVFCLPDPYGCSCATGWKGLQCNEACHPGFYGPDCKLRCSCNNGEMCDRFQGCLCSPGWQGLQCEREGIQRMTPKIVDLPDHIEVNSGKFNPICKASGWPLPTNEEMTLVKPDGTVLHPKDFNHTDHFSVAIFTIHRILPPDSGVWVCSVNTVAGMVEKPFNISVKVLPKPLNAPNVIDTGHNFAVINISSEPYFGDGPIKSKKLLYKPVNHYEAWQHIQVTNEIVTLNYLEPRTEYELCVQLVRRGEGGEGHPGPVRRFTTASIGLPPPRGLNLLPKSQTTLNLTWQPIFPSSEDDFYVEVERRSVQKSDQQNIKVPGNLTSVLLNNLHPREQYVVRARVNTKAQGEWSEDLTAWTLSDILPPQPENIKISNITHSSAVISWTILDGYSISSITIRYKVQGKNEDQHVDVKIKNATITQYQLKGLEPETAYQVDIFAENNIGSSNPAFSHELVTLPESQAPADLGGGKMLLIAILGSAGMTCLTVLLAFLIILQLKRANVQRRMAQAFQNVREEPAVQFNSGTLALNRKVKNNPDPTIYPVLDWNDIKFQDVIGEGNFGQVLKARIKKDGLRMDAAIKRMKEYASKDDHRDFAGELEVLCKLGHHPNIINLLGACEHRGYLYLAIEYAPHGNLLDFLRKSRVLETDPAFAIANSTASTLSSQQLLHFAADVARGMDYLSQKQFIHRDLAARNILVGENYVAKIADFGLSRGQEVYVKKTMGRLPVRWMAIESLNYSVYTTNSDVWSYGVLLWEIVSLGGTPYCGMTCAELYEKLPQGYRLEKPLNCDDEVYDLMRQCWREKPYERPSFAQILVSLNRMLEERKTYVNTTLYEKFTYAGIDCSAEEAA
Procedure, shortened: as §3

[14] = target: Ribosomal protein S6 kinase alpha-2 (Homo sapiens) (UniProt Q15349); assay: Competitive binding affinity to RPS6KA2 kinase domain 1 (unknown origin) at 10 uM in presence of ATP relative to control
Procedure, shortened: as §2

[15] = target: Fibroblast growth factor receptor 1 (Homo sapiens) (UniProt P11362); assay: Competitive binding affinity to FGFR1 (unknown origin) at 10 uM in presence of ATP relative to control
Procedure, shortened: as §1

[16] = target: Proto-oncogene tyrosine-protein kinase Src (Homo sapiens) (UniProt P12931); assay: Competitive binding affinity to SRC (unknown origin) at 10 uM in presence of ATP relative to control
Procedure, shortened: as §3

[17] = target: Tyrosine-protein kinase Yes (Homo sapiens) (UniProt P07947); assay: Competitive binding affinity to YES (unknown origin) at 10 uM in presence of ATP relative to control
Procedure, shortened: as §3

[18] = target: TRAF2 and NCK-interacting protein kinase (Homo sapiens) (UniProt Q9UKE5); assay: Competitive binding affinity to TNIK (unknown origin) at 10 uM in presence of ATP relative to control
Procedure, shortened: as §3

[19] = target: Serine/threonine-protein kinase Nek6 (Homo sapiens) (UniProt Q9HC98); assay: Competitive binding affinity to NEK6 (unknown origin) at 10 uM in presence of ATP relative to control
Procedure, shortened: as §3

[20] = target: Ephrin type-A receptor 2 (Homo sapiens) (UniProt P29317); assay: Competitive binding affinity to EPHA2 (unknown origin) at 10 uM in presence of ATP relative to control
Procedure, shortened: as §1

[21] = target: Focal adhesion kinase 1 (Homo sapiens) (UniProt Q05397); assay: Competitive binding affinity to PTK2 (unknown origin) at 10 uM in presence of ATP relative to control
Procedure, shortened: as §3

Sequence of Mitogen-activated protein kinase 1 (P28482 whole entry): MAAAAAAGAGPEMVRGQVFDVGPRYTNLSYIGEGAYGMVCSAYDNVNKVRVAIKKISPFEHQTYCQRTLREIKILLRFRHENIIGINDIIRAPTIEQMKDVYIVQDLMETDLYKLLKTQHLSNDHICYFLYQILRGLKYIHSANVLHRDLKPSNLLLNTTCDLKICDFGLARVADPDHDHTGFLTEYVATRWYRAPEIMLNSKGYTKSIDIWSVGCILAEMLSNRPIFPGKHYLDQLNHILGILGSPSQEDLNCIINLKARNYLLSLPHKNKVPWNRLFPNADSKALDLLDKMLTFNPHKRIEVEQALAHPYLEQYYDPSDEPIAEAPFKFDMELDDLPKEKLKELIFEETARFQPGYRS
Sequence of Mitogen-activated protein kinase 9 (P45984 whole entry): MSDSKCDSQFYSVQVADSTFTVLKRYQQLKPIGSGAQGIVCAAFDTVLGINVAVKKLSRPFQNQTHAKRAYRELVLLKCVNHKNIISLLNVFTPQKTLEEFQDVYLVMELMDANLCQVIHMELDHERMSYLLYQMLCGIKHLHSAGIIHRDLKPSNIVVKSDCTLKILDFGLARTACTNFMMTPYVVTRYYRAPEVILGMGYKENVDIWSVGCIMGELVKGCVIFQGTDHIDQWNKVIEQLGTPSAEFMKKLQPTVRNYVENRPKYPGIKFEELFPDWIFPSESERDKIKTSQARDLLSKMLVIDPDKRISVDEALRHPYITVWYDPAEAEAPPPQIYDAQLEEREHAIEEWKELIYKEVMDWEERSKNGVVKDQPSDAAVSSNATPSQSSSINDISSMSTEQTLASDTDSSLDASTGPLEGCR

| SMILES | IC50 [1] [nM] | inhibition [2] [%] | inhibition [3] [%] | inhibition [4] [%] | inhibition [5] [%] | inhibition [6] [%] | inhibition [7] [%] | inhibition [8] [%] | inhibition [9] [%] | inhibition [10] [%] | inhibition [11] [%] | inhibition [12] [%] | inhibition [13] [%] | inhibition [14] [%] | inhibition [15] [%] | inhibition [16] [%] | inhibition [17] [%] | inhibition [18] [%] | inhibition [19] [%] | inhibition [20] [%] | also measured |
| --- | --- | --- | --- | --- | --- | --- | --- | --- | --- | --- | --- | --- | --- | --- | --- | --- | --- | --- | --- | --- | --- |
| CS(=O)(=O)CCCOc1cccc2c1ccn2-c1ccnc(N[C@H]2CC[C@H](C(=O)N3CCC(O)CC3)CC2)n1 | 66 | > 85 | > 85 | > 85 | > 85 | – | – | – | – | – | – | – | – | – | – | – | – | – | – | – | – |
| O[C@H]1CC[C@H](Nc2nccc(-n3ccc4ccccc43)n2)CC1 | 360 | < 50 | < 50 | 67 | < 50 | < 50 | < 50 | < 50 | 67 | < 50 | < 50 | < 50 | < 50 | < 50 | < 50 | < 50 | < 50 | < 50 | < 50 | < 50 | inhibition [21]: < 50% |
| N[C@H]1CC[C@H](Nc2nccc(-n3nnc4ccccc43)n2)CC1 | 170 | < 50 | 94 | 95 | < 50 | < 50 | < 50 | 73 | < 50 | < 50 | < 50 | < 50 | < 50 | 91 | < 50 | < 50 | < 50 | 92 | < 50 | < 50 | inhibition [21]: < 50% |
| O[C@H]1CC[C@H](Nc2nccc(-n3nnc4ccccc43)n2)CC1 | 110 | < 50 | 96 | 91 | < 50 | < 50 | < 50 | < 50 | 69 | < 50 | < 50 | < 50 | < 50 | 95 | < 50 | < 50 | < 50 | < 50 | 73 | < 50 | inhibition [21]: < 50% |
| O[C@H]1CC[C@H](Nc2nccc(-n3ncc4ccccc43)n2)CC1 | 350 | < 50 | < 50 | 90 | < 50 | < 50 | < 50 | < 50 | 80 | < 50 | < 50 | < 50 | < 50 | 73 | < 50 | < 50 | < 50 | 79 | < 50 | < 50 | inhibition [21]: < 50% |
| O=C([C@H]1CC[C@H](Nc2nccc(-n3nnc4ccccc43)n2)CC1)N1CCOCC1 | 180 | 86 | < 50 | 70 | < 50 | < 50 | < 50 | < 50 | < 50 | < 50 | < 50 | < 50 | < 50 | 100 | < 50 | < 50 | < 50 | < 50 | 66 | < 50 | inhibition [21]: < 50% |
| O[C@H]1CC[C@H](Nc2nccc(-c3n[nH]c4ccccc34)n2)CC1 | 650 | 82 | 94 | 98 | < 50 | 86 | < 50 | < 50 | 88 | 85 | < 50 | 92 | < 50 | 99 | 80 | 78 | 78 | 99 | 77 | < 50 | inhibition [21]: 85% |
